Measured values collected from several papers.
Compare with care: the assays were run in different laboratories.
Target: Serine/threonine-protein kinase PAK 5 (PAK5, Homo sapiens, UniProt Q9P286)

CN1CC(Oc2cnc(C#N)cc2-c2ccn3nc(NC(=O)C4CC4)cc3c2)C1  inhibition (enzyme activity; inhibitor; 1 µM): 3%
Oc1cccc(-c2nc(N3CCOCC3)c3oc4ncccc4c3n2)c1  remaining activity (enzyme activity; inhibitor; 10 µM): 112%
COc1cc2ncnc(Nc3ccc(Oc4ccccc4)cc3C)c2cc1OC  inhibition (enzyme activity; inhibitor; 1 µM): 1%
CCCS(=O)(=O)Nc1ccc(F)c(C(=O)c2c[nH]c3ncc(-c4ccc(Cl)cc4)cc23)c1F  inhibition (enzyme activity; inhibitor; 1 µM): < 10%
CCN(CC)CCNC(=O)c1c(C)[nH]c(/C=C2\C(=O)Nc3ccc(F)cc32)c1C  inhibition (enzyme activity; inhibitor; 10 µM): 55%
C[C@H]1CCN(c2nccc(-c3cnn4ncccc34)n2)C1  remaining binding (binding; 1 µM): 100%
O=C1NC(=O)c2cc(Nc3ccc(F)cc3)c(Nc3ccc(F)cc3)cc21  remaining signal (cell-free assay; 0.5 µM): 96.4%
CC(=O)N1CCC(c2ccc(C(=O)NC3=NCCN3)cc2C(F)(F)F)CC1  remaining binding (cell-free assay; competition with immobilised ligand; 1 µM): 87%
Nc1ncnc2occ(-c3ccc(NC(=O)Nc4cc(C(F)(F)F)ccc4F)cc3)c12  remaining signal (cell-free assay; inhibitor; 20 µM): 60%
O=C(Nc1cnn(-c2csc(C(=O)NC3COC3)c2)c1)Nc1c(F)cccc1Cl  remaining activity (enzyme activity; inhibitor; 5 µM): 92.9%
Cn1nc(C(=O)NCc2ccc(C(=O)O)cc2)cc1-c1ccc2[nH]ccc2c1  remaining binding (cell-free assay; competition with immobilised ligand; 0.1 µM): 62%
FC(F)(F)Oc1cccc(-c2cnc3ccc(-c4ccncc4)nn23)c1  activity vs control (enzyme activity; inhibitor; radiometric; 5 µM): 62%
Nc1c(C(=O)NCc2ccc(C(=O)NCCCC3CCCCC3)cc2)cnn1-c1ccccc1  remaining binding (cell-free assay; competition with immobilised ligand; 0.1 µM): 100%
CNC(=O)c1cc(Oc2ccc(NC(=O)Nc3ccc(Cl)c(C(F)(F)F)c3)cc2)ccn1  inhibition (enzyme activity; inhibitor; 0.3 µM): -18%
CN(C)C(=O)Cn1cc(-c2nc(C3(c4ccc(-c5cnc(N)nc5)cc4)CC3)no2)cn1  remaining binding (cell-free assay; competition with immobilised ligand; 1 µM): 88%
Cc1ccc(C(=O)NCc2ccsc2)cc1C#Cc1cn(C(C)C)c2ncnc(N)c12  activity vs control (enzyme activity; inhibitor; 1 µM): 105%
CCC(=O)N[C@@H]1CC[C@H](C(=O)N(C)c2ccc(-c3nc4ccccc4o3)cc2)C1  remaining binding (cell-free assay; competition with immobilised ligand; 1 µM): 100%
Nc1nc(Nc2ccccc2)sc1C(=O)c1c(F)cccc1F  remaining activity (enzyme activity; inhibitor; 10 µM): 66%
COc1ccc2cc(OCC3(C(=O)O)CN(C(=O)c4ccc(F)cc4)C3)ccc2c1  remaining binding (cell-free assay; competition with immobilised ligand; 1 µM): 100%
Cc1ccc(Nc2nccc(N(C)c3ccc4c(C)n(C)nc4c3)n2)cc1S(N)(=O)=O  remaining signal (cell-free assay; inhibitor; 0.5 µM): 95.4%
